In ChEMBL document CHEMBL5032510, “Identification of Novel Fused Heteroaromatics-Based MALT1 Inhibitors by High-Throughput Screening to Treat B Cell Lymphoma” (J Med Chem, 2021):

How the values were obtained:
[1] = Clearance in CD-1 mouse at 1 mg/kg, iv by LC-MS/MS analysis; assay type: ADME, organism-based; settings: in vivo
Outline: (§1)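 Compound formulated in 5% DMSO + 5% Tween-80 in 90% saline and given to male ICR (CD-1) mice (n = 9) at 10 mg/kg po, 1 mg/kg ip or 1 mg/kg iv. Blood was drawn via the jugular vein at set time points and held on ice. Plasma was separated by centrifugation and stored at −80 °C before PK parameters were derived.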

TMD8 = test: Induction of apoptosis in human TMD8 cells assessed as dead cells at 2 uM measured after 24 hrs by Annexin V-FITC/ Propidium iodide staining based flow cytometry (reference value: 0%); assay type: functional
OCI-Ly1 [2] = test: Induction of apoptosis in human OCI-Ly1 cells assessed as early apoptotic cells at 2 uM measured after 24 hrs by Annexin V-FITC/ Propidium iodide staining based flow cytometry (reference value: 1.29%); assay type: functional
OCI-Ly1 [3] = test: Induction of apoptosis in human OCI-Ly1 cells assessed as early apoptotic cells at 5 uM measured after 24 hrs by Annexin V-FITC/ Propidium iodide staining based flow cytometry (reference value: 1.29%); assay type: functional
HBL1 = test: Induction of apoptosis in human HBL1 cells assessed as increase in cleaved caspase 3 level measured after 12 hrs by Western blot analysis; assay type: functional, cell-based
Outline: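 HBL1, TMD8 or OCI-LY1 cells were exposed to DMSO or compound for 12 h. Cleaved PARP and caspase-3 were probed by western blot with HRP-conjugated secondary antibodies and chemiluminescent detection. Each lane held 20−75 μg total protein.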

[4] = Cmax in CD-1 mouse at 1 mg/kg, ip by LC-MS/MS analysis; assay type: ADME, organism-based; design: route intraperitoneal, dose 1 mg/kg; settings: in vivo; outline: as §1
[5] = Oral bioavailability in CD-1 mouse at 10 mg/kg by LC-MS/MS analysis; assay type: ADME, organism-based; settings: in vivo
Outline: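 Male ICR (CD-1) mice (n = 9). Compound formulated in 5% DMSO + 5% Tween-80 in 90% saline and dosed 10 mg/kg po, 1 mg/kg ip or 1 mg/kg iv. Blood drawn from the jugular vein at set time points and held on ice. Plasma separated by centrifugation and stored at −80 °C before parameter derivation.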

[6] = Toxicity in NCG mouse xenografted with human TMD8 cells assessed as emaciation at 30 mg/kg/day, ip measured for 13 days; settings: in vivo, 312 h
[7] = Toxicity in NCG mouse xenografted with human TMD8 cells assessed as body weight loss at 30 mg/kg/day, ip measured for 13 days; settings: in vivo, 312 h

SMILES: COc1ccc(OC)c(NC(=O)c2sc(=S)n(-c3ccc(C(F)(F)F)cc3)c2NC(=O)CCl)c1
- clearance [1]: 14.1 mL/min/kg
- Activity (TMD8): 0.048%
- Activity (OCI-Ly1 [2]): 1.87%
- Activity (OCI-Ly1 [3]): 1.6%
- Activity (HBL1): Dose-Dependent Effect
- Cmax [4]: 336 ng/mL
- bioavailability [5]: 110%
- Activity [6]: Non-Toxic
- Activity [7]: Non-Toxic
